Assay results from ChEMBL document CHEMBL2434872, “Modulation of A2B adenosine receptor by 1-Benzyl-3-ketoindole derivatives” (Eur J Med Chem, 2013).
Activity calls are given as the source filed them. The rule behind the calls is not given here.

Legend:
CHO = assay: Effect on cAMP production in adenosine receptor-deficient wild type CHO cells; type: functional, cell-based; settings: Cricetulus griseus
Adenosine receptor A3 = molecular target: T1, Adenosine receptor A3 (Homo sapiens, UniProt P0DMS8); assay: Displacement of [125I]AB-MECA from human adenosine A3 receptor expressed in CHO cell membrane after 90 mins; type: cell membranes
T1 sequence (P0DMS8 whole entry): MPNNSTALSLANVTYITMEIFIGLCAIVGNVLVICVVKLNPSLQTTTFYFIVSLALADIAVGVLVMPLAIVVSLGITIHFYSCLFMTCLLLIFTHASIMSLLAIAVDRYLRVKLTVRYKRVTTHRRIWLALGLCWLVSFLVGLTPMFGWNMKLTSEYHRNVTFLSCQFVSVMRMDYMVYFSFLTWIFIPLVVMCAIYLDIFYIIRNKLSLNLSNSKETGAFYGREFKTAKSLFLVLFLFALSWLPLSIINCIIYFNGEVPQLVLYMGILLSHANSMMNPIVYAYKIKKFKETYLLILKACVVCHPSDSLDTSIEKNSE

Adenosine receptor A1 [1] = molecular target: T2, Adenosine receptor A1 (Homo sapiens, UniProt P30542); assay: Displacement of [3H]DPCPX from human adenosine A1 receptor expressed in CHO cell membrane after 180 mins; type: cell membranes
T2 sequence (P30542 whole entry): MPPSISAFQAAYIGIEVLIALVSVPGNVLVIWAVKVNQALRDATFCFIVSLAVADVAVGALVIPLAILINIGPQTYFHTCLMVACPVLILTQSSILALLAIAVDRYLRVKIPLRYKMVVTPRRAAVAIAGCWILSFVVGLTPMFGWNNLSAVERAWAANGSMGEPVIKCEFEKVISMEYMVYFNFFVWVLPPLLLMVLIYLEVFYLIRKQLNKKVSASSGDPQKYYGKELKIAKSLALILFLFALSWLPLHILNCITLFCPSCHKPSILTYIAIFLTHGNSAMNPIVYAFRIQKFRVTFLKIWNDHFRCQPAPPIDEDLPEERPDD

Adenosine receptor A2a = Adenosine receptor A2a (Homo sapiens, UniProt P29274); assay: Displacement of [3H]NECA from human adenosine A2A receptor expressed in CHO cell membrane after 90 mins; type: cell membranes
[2] = molecular target: T3, Adenosine receptor A1 (Homo sapiens) (UniProt P30542); assay: (§1) Antagonist activity at human recombinant adenosine A1 receptor expressed in CHO cells assessed as inhibition of NECA-mediated reduction of intracellular [3H]-cAMP accumulation incubated for 15 mins prior to NECA induction measured after 30 mins by liquid scintillation spectrometric analysis in presence of forskolin; type: functional, cell-based
T3 sequence (whole entry): T2 sequence (P30542 whole entry)
Method in brief: (§2)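 CHO cells stably expressing human A1 receptor were plated for 24 h, then preincubated 15 min at 37 °C in DMEM with ADA (1 U/mL) and Ro20-1724 (20 µM). Compound (1 nM–10 µM) was added for 15 min, then 10 nM NECA with 1 µM forskolin for 15 min. Lysis was in 0.4 N HCl. cAMP was measured by [3H]cAMP competition with bovine adrenal binding protein, as % of forskolin level. IC50 from ≥3 experiments, duplicates.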

Adenosine receptor A1 [3] = molecular target: T2, Adenosine receptor A1; assay: as §1; type: functional, cell-based; method in brief: as §2

Chain of Adenosine receptor A2a (P29274 whole entry): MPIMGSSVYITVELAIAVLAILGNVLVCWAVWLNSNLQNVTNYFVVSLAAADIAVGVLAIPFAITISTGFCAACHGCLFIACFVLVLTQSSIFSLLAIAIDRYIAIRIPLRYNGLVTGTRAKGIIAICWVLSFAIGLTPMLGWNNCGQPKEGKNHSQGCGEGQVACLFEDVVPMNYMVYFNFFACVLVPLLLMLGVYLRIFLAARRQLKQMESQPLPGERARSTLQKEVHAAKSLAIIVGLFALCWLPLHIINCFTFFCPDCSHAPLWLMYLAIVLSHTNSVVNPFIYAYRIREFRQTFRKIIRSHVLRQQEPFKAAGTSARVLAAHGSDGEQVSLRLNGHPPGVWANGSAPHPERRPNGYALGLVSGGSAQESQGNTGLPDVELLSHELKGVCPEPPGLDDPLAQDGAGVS

Row | SMILES | Activity (CHO) | Ki (Adenosine receptor A3) [µM] | Ki (Adenosine receptor A1 [1]) [µM] | Ki (Adenosine receptor A2a) [µM] | inhibition [2] | IC50 (Adenosine receptor A1 [3]) [µM]
1 | O=C(NCc1ccccc1)C(=O)c1cn(Cc2ccccc2)c2ccccc12 | inactive | – | – | – | – | –
2 | O=C(Nc1ccccc1)C(=O)c1cn(Cc2ccccc2)c2ccccc12 | inactive | > 1 | > 10 | > 10 | – | –
3 | O=C(C(=O)c1cn(Cc2ccccc2)c2ccccc12)c1ccco1 | inactive | > 1 | 0.343 | > 10 | Dose-dependent effect | 0.291
4 | O=C(Nc1ccccc1)c1cn(Cc2ccccc2)c2ccccc12 | inactive | > 1 | > 10 | > 10 | – | –
5 | O=C(C(=O)c1cn(Cc2ccccc2)c2ccccc12)c1cccs1 | inactive | > 1 | > 10 | > 10 | – | –
6 | O=C(C(=O)c1cn(Cc2ccccc2)c2ccccc12)c1ccccc1 | inactive | > 1 | 0.162 | > 10 | Dose-dependent effect | 0.404
7 | O=C(NCc1ccccc1)c1cn(Cc2ccccc2)c2ccccc12 | inactive | > 1 | > 10 | > 10 | – | –
